# Measurements gathered from unrelated publications.
# Compare with care: the assays were run in different laboratories.
# Organism: Mycobacterium tuberculosis
# Observed: microbial growth
Structure (SMILES),method,strain,time,MIC
Cc1ccc(C)n1-c1ccc(-c2nnc(-c3ccccc3[N+](=O)[O-])[nH]2)cc1,broth dilution,H37RV,21 days,16 µg/mL
CCCC1CCC2(CC1)SCC(=O)N2NC(=O)c1[nH]c2ccc(Cl)cc2c1-c1ccccc1 (stereo not drawn),,ATCC27294 H37RV,,31 µM
N#Cc1cc(C(F)(F)F)cc2c(=O)nc(N3CCN(CC4CCC4)CC3)sc12,resazurin,H37RV,,> 2 µM
COC1C(O)C(n2ccc(=O)[nH]c2=O)OC1C(OC1OC(C(=O)Nc2ccc(F)c(F)c2)=CC(O)C1O)C(N)=O (stereo not drawn),resazurin,H37RV,,1.56 µg/mL
COC(=O)c1cc(-c2cccc(NC(=S)Nc3ccccc3)c2)on1,,ATCC27294 H37RV,7 days,2 µg/mL
COc1nc2ccc(Br)cc2cc1[C@@H](c1ccccc1)[C@@](O)(CCN(C)C)c1cccc2ccccc12,resazurin,H37RV,7 days,0.17 µM
CO[C@H]1/C=C/O[C@@]2(C)Oc3c(C)c(O)c4c(O)c(c(/C=N/N5CCN(C)CC5)c(O)c4c3C2=O)NC(=O)/C(C)=C\C=C\[C@H](C)[C@H](O)[C@@H](C)[C@@H](O)[C@@H](C)[C@H](OC(C)=O)[C@@H]1C,,H37RV,5 days,0.012 µM
CC1CCCC2(C1)SCC(=O)N2NC(=O)c1[nH]c2ccc(Cl)cc2c1-c1ccccc1 (stereo not drawn),,ATCC27294 H37RV,,16 µM
O=C1C(=NNc2nc(-c3ccccc3)cs2)C(N=Cc2ccccc2)=NN1c1ccccc1,resazurin,H37RV,5 days,13.9 µM
Cc1ccc(-c2nc3ccc(C)cn3c2CC(=O)N(C)C)cc1,,H37RV,5 days,10 to 11 µM
CC1=NN(CNc2ccccn2)C(=O)C1=NNn1c(-c2ccccc2)nc2ccccc2c1=O,resazurin,H37RV,,110 µM
CCCCCCC/C=C\[C@H](O)C#CC#C[C@@H](O)CC,resazurin,ATCC27294 H37RV,7 days,50.2 µg/mL
O=C(CNS(=O)(=O)c1ccc([N+](=O)[O-])cc1)N1CCN(C(c2ccc(F)cc2)c2ccc(F)cc2)CC1,,ATCC27294 H37RV,,25 µg/mL
CCCC1CCC2(CC1)SC(C)C(=O)N2NC(=O)c1[nH]c2ccc(Cl)cc2c1-c1ccccc1 (stereo not drawn),,ATCC27294 H37RV,,1000 µM
CC(C)[C@H]1CO[C@]23CCN(Cc4ccccc4)C[C@H]2CCC(=O)N13,,H37RV,7 days,7.3 µM
CO[C@@H]1[C@@H](OC(N)=O)[C@@H](O)[C@H](Oc2ccc3c(O)c(NC(=O)c4ccc(O)c(CC=C(C)C)c4)c(=O)oc3c2C)OC1(C)C,resazurin,H37RA,14 days,8 µg/mL
O=C1C(=NNc2nc(-c3ccccc3)cs2)C(N=Cc2ccccc2Cl)=NN1c1ccccc1,resazurin,H37RV,,25 µg/mL
CO[C@H]1/C=C/O[C@@]2(C)Oc3c(C)c(O)c4c(O)c(c(/C=N/N5CCN(C)CC5)c(O)c4c3C2=O)NC(=O)/C(C)=C\C=C\[C@H](C)[C@H](O)[C@@H](C)[C@@H](O)[C@@H](C)[C@H](OC(C)=O)[C@@H]1C,,H37RA,,0.008 µg/mL
COC(=O)c1cc(-c2cccc(NC(=O)Nc3ccccc3)c2)on1,,ATCC27294 H37RV,7 days,4 µg/mL
Nc1ccc(C(=O)O)c(O)c1,broth dilution,H37RV,,0.125 µg/mL
COC(=O)c1cc(-c2cccc(NC(=O)Nc3ccc(Cl)c(C(F)(F)F)c3)c2)on1,,ATCC27294 H37RV,7 days,> 64 µg/mL
OCN(CO)c1nc(N(CO)CO)nc(N(CO)CO)n1,,H37RV,7 days,8 to 16 µg/mL
O=C(NC(=O)c1cc2c(F)cc(F)cc2[nH]1)c1cccc(Cl)c1,resazurin,H37RV,,> 96 µM
O=C1C(=NNc2nc(-c3ccccc3)cs2)C(N=Cc2ccccc2O)=NN1c1ccccc1,resazurin,H37RV,,25 µg/mL
Cc1ccc(C)n1-c1ccc(-c2nnc(-c3ccccc3Cl)[nH]2)cc1,broth dilution,H37RV,21 days,8 µg/mL
O=C(Nc1ccc2c(c1)OC(F)(F)O2)Nc1ccc(Cl)c(C(F)(F)F)c1,,H37RV,,2 µM
NNC(=O)c1ccncc1,resazurin,H37RA,14 days,0.05 µg/mL
Cc1c(Cc2ccc(F)cc2F)c(=O)n2c([nH]c3ccccc32)c1C#N,broth dilution,H37RV,,1 µg/mL
C[C@H]1COC2(CCN(c3nc(=O)c4cc(C(F)(F)F)cc([N+](=O)[O-])c4s3)CC2)O1,resazurin,H37RV,,< 0.39 µM
CC(C)[C@H]1CO[C@]23CCN(Cc4ccc(OC(F)(F)F)cc4)C[C@H]2CCC(=O)N13,resazurin,H37RV,7 days,0.17 µM
CCOC(=O)c1cc(-c2cccc(NC(=O)Nc3ccc(Cl)c(Cl)c3)c2)on1,,ATCC27294 H37RV,7 days,1 µg/mL
O=C(C1CCCN(S(=O)(=O)c2ccccc2[N+](=O)[O-])C1)N1CCN(C(c2ccc(F)cc2)c2ccc(F)cc2)CC1 (stereo not drawn),,ATCC27294 H37RV,,> 25 µg/mL
COC(=O)c1cc(-c2cccc(NC(=O)Nc3ccc(C)c(Cl)c3)c2)on1,,ATCC27294 H37RV,7 days,16 µg/mL
Cc1c(Cc2ccc(F)cc2)c(=O)n2c([nH]c3ccccc32)c1C#N,broth dilution,H37RV,,2 µg/mL
Cc1ccn2c(C(=O)NCc3cccc(S(F)(F)(F)(F)F)c3)c(C)nc2c1,,H37RV,5 days,0.65 µM
CC(C)(C)C1CCC2(CC1)SCC(=O)N2NC(=O)c1[nH]c2ccc(Cl)cc2c1-c1ccccc1 (stereo not drawn),,ATCC27294 H37RV,,16 µM
Cc1ccc(C)n1-c1ccc(C(=O)NNC=O)cc1,broth dilution,H37RV,21 days,4 µg/mL
CC[C@@H](CO)NCCN[C@@H](CC)CO,resazurin,H37RA,14 days,1 µg/mL
c1ccc(-c2nc3cc(Nc4nccn4-c4cc(NC5CCCC5)ncn4)ccc3[nH]2)cc1,,W4,,> 20 µM
N#Cc1cc(C(F)(F)F)cc2c(=O)nc(N3CCN(CC4COC4)CC3)sc12,resazurin,H37RV,,> 2 µM
CO[C@H]1/C=C/O[C@@]2(C)Oc3c(C)c(O)c4c(O)c(c(/C=N/N5CCN(C)CC5)c(O)c4c3C2=O)NC(=O)/C(C)=C\C=C\[C@H](C)[C@H](O)[C@@H](C)[C@@H](O)[C@@H](C)[C@H](OC(C)=O)[C@@H]1C,,ATCC27294 H37RV,7 days,0.03 µg/mL
CC(C)CC=CC=CC(=O)NC(CC(N)=O)C(=O)NC1C(=O)NC(c2ccc(O)cc2)C(=O)NC(CCCN)C(=O)NC(C(C)O)C(=O)NC(c2ccc(O)cc2)C(=O)NC(c2ccc(O)cc2)C(=O)NC(C(C)O)C(=O)NC(Cc2ccccc2)C(=O)NC(CCCN)C(=O)NC(c2ccc(OC3OC(CO)C(O)C(O)C3OC3OC(CO)C(O)C(O)C3O)cc2)C(=O)NC(C(C)O)C(=O)NC(c2ccc(O)cc2)C(=O)NCC(=O)NC(CC(C)C)C(=O)NC(C)C(=O)NC(c2ccc(O)c(Cl)c2)C(=O)OC1C(N)=O (stereo not drawn),,H37RV,14 days,6.25 to 12.5 µg/mL
CN(CC[C@H](N)CC(=O)N[C@H]1C=C[C@H](n2ccc(N)nc2=O)O[C@@H]1C(=O)O)C(=N)N,,H37RA,,> 50 µM
CO[C@H]1/C=C/O[C@@]2(C)Oc3c(C)c(O)c4c(O)c(c(/C=N/N5CCN(C)CC5)c(O)c4c3C2=O)NC(=O)/C(C)=C\C=C\[C@H](C)[C@H](O)[C@@H](C)[C@@H](O)[C@@H](C)[C@H](OC(C)=O)[C@@H]1C,,H37RV,,0.05 µg/mL
[O-][n+]1ccccc1SSc1cccc[n+]1[O-],resazurin,,,0.23 µM
O=C1C(=NNc2nc(-c3ccccc3)cs2)C(N=Cc2cccc(Cl)c2)=NN1c1ccccc1,resazurin,H37RV,,6.25 µg/mL
COC(=O)c1cc(-c2cccc(NC(=O)Nc3ccccc3F)c2)on1,,ATCC27294 H37RV,7 days,2 µg/mL
O=C1COCCN1c1ccc(CO[C@@H]2COc3nc([N+](=O)[O-])cn3C2)cc1,,H37RV,,0.4 to 0.8 µg/mL
COc1nc2ccc(Br)cc2cc1[C@@H](c1ccccc1)[C@@](O)(CCN(C)C)c1cccc2ccccc12,,,,0.06 µg/mL
O=C(NN1C(=O)CSC12CCCCC2)c1[nH]c2ccc(Cl)cc2c1-c1ccccc1,,ATCC27294 H37RV,,16 µM
COC(=O)c1cc(-c2cccc(NC(=S)Nc3cccc(Br)c3)c2)on1,,ATCC27294 H37RV,7 days,8 µg/mL
